ABHD4 inh: inhibitors of mouse ABHD4 | Q8VD66 | purified mABHD4, FP-Rh probe fluorescence polarization | inhibition, % at 8.92 µM | 370,000 tested, 0.54% active | AID 720543;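 active means inhibition exceeding the mean over every tested compound plus 3 SD, cut at about 30% in these data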;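 further: 0% = plate median of compound wells and 100% = S159A mutant with DMSO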
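Assay system: wild-type mouse ABHD4 protein; compound: single nominal dose of 8.92 µM, 0.89% DMSO final; schedule: 45 min + 60 min at 25 °C; measured by: FP readout, ex 525 nm / em 598 nm; evaluation: % inhibition of FP-Rh probe binding versus controls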
TDP2 absorb: TDP2 (human) inhibition, absorbance primary screen; O95551; recombinant TDP2, T5PNP hydrolysis, p-nitrophenol absorbance 415 nm; inhibition, % at 12.8 µM; 370,000 tested, 0.34% active; AID 720702;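 active means inhibition above the mean of all tested compounds plus 3 SD, set per campaign, cut at about 25% in these data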;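 further: 0% = DMSO with enzyme and 100% = buffer with substrate but no TDP2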
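test system = human TDP2 enzyme | input = TDP2 enzyme at 120 nM final | medium = 50 mM Tris-HCl pH 7.5 with Mg2+, KCl, DTT, BSA | also added = T5PNP substrate, 5 mM | times = 2 h at 37 °C | technique = epi absorbance | benchmarks = high control without enzyme, low control DMSO plus TDP2 | replication = each compound tested once, singlicate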
TCR-CD3 inh: blocks the human TCR-CD3 interaction; TAMRA-labeled TCR probe fluorescence, biochemical; inhibition, % at 9.4 µM; 360,000 tested, 0.37% active; AID 651800;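 further: recombinant mutant TCR 2C K166C tagged with TAMRA read by polarization; 0% = receptor in buffer alone and 100% = receptor with positive control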
PAD4 FP inh: blocks human protein arginine deiminase 4; AID 485272; inhibition, % at 6.36 µM; recombinant PAD4, RCA probe fluorescence polarization; 330,000 tested, 0.41% active; Q9UM07;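 active means percent inhibition above a cutoff equal to the mean of all tested compounds plus 3 SD, cut at about 15% in these data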;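 further: 0% = PAD4 with RCA probe and DMSO and 100% = probe without PAD4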
Target sequence (Q9UM07 whole entry, looked up): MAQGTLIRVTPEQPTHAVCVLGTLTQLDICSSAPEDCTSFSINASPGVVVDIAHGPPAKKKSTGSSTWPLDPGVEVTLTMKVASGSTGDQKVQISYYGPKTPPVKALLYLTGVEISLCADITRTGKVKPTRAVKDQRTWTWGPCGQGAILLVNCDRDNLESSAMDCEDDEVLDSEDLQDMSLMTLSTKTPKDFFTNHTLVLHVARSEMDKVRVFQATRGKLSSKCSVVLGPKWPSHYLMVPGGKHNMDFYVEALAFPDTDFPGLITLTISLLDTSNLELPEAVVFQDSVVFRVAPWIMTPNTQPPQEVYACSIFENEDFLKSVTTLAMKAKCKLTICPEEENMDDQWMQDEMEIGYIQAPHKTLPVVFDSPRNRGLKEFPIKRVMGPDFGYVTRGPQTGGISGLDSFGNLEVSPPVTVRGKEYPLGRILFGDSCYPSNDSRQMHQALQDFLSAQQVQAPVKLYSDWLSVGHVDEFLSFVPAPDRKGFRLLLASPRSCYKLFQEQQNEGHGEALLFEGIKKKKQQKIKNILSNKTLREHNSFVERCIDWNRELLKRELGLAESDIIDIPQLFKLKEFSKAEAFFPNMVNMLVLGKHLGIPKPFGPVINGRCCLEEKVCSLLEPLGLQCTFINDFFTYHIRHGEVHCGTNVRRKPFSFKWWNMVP
HTRA1 inhibitor: inhibitors of human serine peptidase HTRA1; Q92743; recombinant HTRA1, FP-rhodamine activity-based probe, fluorescence polarization; inhibition, % at 5.96 µM; 340,000 tested, 0.5% active; AID 504803; in the data active means inhibition above about 36%;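 further: 0% = enzyme with DMSO and 100% = wells lacking enzyme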
SIAE primary: human SIAE inhibition, primary screen. SIAE FP-Rh probe binding, fluorescence polarization. Q9HAT2. 370,000 tested, 0.69% active. inhibition, % at 9.66 µM;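 active means inhibition above a cutoff: mean of compounds within the control limits plus 3 SD of those, cut at about 17% in these data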;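 further: 0% = plate median of compound wells and 100% = probe without SIAE protein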
BSA TAMRA ctr: BSA probe counter-screen for TCR-CD3 inhibitors. TAMRA-labeled BSA probe fluorescence counterscreen. 1,200 tested, 10% active. inhibition, % at 9.4 µM. shares compounds with TCR-CD3 inh; in the data active means inhibition above about 23%;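 further: 0% = buffer low control and 100% = reference high control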
TCR-CD3 inh conf: confirmation of human TCR-CD3 interaction inhibitors; 1,200 tested, 48% active; inhibition, % at 9.4 µM; shares compounds with TCR-CD3 inh; TAMRA-labeled TCR probe fluorescence binding assay
* = called active by the depositor; / = not tested or not shown. Sampled rows, rich in hits. Any-hit rate of the full collection: about 2%. Unless noted, no stated cut-off is given here; in the data, active means inhibition above about 19%; inactive means the rest.

SMILES | ABHD4 inh | TDP2 absorb | TCR-CD3 inh | PAD4 FP inh | HTRA1 inhibitor | SIAE primary | BSA TAMRA ctr | TCR-CD3 inh conf
Cc1cc2cc(CNC(=O)c3ccc(S(=O)(=O)N(C)C)cc3)ccc2n1C | 14.4 | -7.2 | 25.3* | 3.2 | 11.1 | 14.6 | 2.9 | 2.0
CCOC(=O)[C@]12CCCC=C1N(Cc1cccc3ccccc13)C(=O)[C@H](CC(=O)NCc1cccc3ccccc13)C2 | -24.0 | -15.1 | 4.6 | / | / | -8.8 | / | /
Cc1c(Cl)cccc1NC(=S)N1CCc2ccccc2C1 | 0.3 | -5.5 | 1.7 | -2.4 | -5.2 | 4.3 | / | /
COc1ccccc1/C=N/NC(=O)c1ccc(N(C)S(=O)(=O)c2ccccc2)cc1 | -4.3 | 3.4 | 23.2* | -5.3 | -33.4 | -11.8 | 10.0 | 10.1
O=C(O)c1cccc(NS(=O)(=O)c2ccc(C3CCCCC3)cc2)c1 | / | / | / | 1.8 | -17.7 | / | / | /
Cc1oc(-c2cccc(Cl)c2)nc1CS(=O)(=O)CC(=O)NCCN1CCCC1 | 4.7 | -5.9 | 21.2* | 0.1 | -7.0 | -4.3 | 5.3 | 7.7
O=C(Nc1ccc(Cl)cc1)Nc1ccc(Cl)c(Cl)c1 | -35.2 | 8.2 | 22.1* | -11.7 | / | -28.6 | 10.0 | 19.2*
COc1ccc(CNC(=O)CC[C@H]2O[C@@H](n3ccc(=O)[nH]c3=O)[C@H](O)[C@@H]2O)cc1 | 1.5 | 5.9 | 8.4 | / | / | 0.4 | / | /
O=C(O)c1ccccc1/C=N/NC(=O)c1cc(-c2ccco2)nc2ccccc12 | 11.0 | 8.9 | 19.7* | -3.6 | 20.1 | 11.1 | -8.5 | 25.1*
CCCS(=O)(=O)N1CCCC(C(=O)NCCCN(Cc2ccccc2)C(C)C)C1 (centres undefined) | -4.1 | 1.6 | 65.1* | 6.7 | 3.7 | 7.2 | -2.4 | 0.4
O=C(NNC(=O)c1ccccc1F)c1cccc(-n2cccc2)c1 | 1.8 | -0.1 | 21.9* | -1.2 | 4.1 | -3.5 | 0.1 | 26.1*
COP(=O)(CC(=O)c1ccccc1)CC(=O)c1ccccc1 | 1.5 | -6.7 | -7.5 | -2.2 | 1.4 | 7.2 | / | /
CCOc1ccc(C(=O)Nc2cc(-c3nc4ccccc4[nH]3)ccc2Cl)cc1[N+](=O)[O-] | -50.1 | 9.9 | 25.1* | -4.6 | -48.0 | -78.1 | 19.5 | 39.6*
Cc1cc(C)n(Cc2ccc(C(=O)N/N=C/c3ccc(-c4ccc([N+](=O)[O-])cc4)o3)o2)n1 | 2.3 | -17.3 | 19.3* | -6.6 | 4.8 | -1.1 | -5.2 | 28.1*
COc1ccccc1N(C)S(=O)(=O)c1ccc(C(=O)NNC(=O)c2ccccc2O)cc1 | 3.4 | -19.1 | 23.3* | / | 13.9 | 5.0 | -1.4 | 23.6*
CN(C)S(=O)(=O)c1cccc(C(=O)N/N=C\c2cccc(C#N)c2)c1 | 4.4 | 4.2 | / | / | / | 1.7 | / | /
c1coc(-c2ccc3nncn3c2)c1 | 23.0 | 12.6 | 35.2* | / | / | 12.3 | -2.7 | 30.4*
CC(NC(=O)CSc1nnc2n1CCCCC2)c1ccccc1Cl (centres undefined) | 3.9 | 5.8 | -0.9 | 0.1 | 3.5 | 6.1 | / | /
CCn1nnnc1-c1ccc(OC)c(S(=O)(=O)Nc2ccccc2OC)c1 | 4.0 | 2.4 | -0.9 | / | 2.3 | 1.5 | / | /
CCc1cccc(CC)c1N(COC)C(=O)Cn1cnc2ccccc21 | -1.9 | -5.0 | 1.2 | -10.1 | / | 1.1 | / | /
COc1ccc(NC(=O)CN2C(=O)C(C)Oc3ccccc32)cc1 (centres undefined) | 5.0 | -4.9 | -0.7 | -1.6 | 0.9 | -3.5 | / | /
O=c1c2ccccc2c(C=Nc2ccccc2O)c(O)n1-c1nccs1 | 1.0 | -27.9 | 61.5* | -4.8 | -0.6 | -6.1 | -10.3 | 49.7*
CCCNC(=O)N[C@H]1CC[C@@H](CCn2cc(-c3cccc(F)c3)nn2)O[C@@H]1CO | 1.5 | -1.1 | 3.6 | / | / | -3.7 | / | /
COc1ccc(S(=O)(=O)N2CCN(CC(=O)c3ccc(O)c(O)c3)CC2)cc1 | 14.8 | 14.7 | 24.9* | 5.2 | 19.0 | 10.9 | -4.0 | 18.0
O=C(CCC1CCCN(C(=O)c2cc(F)ccc2F)C1)N1CCN(c2ccccn2)CC1 (centres undefined) | 3.0 | -5.0 | 4.3 | / | -0.5 | 4.3 | / | /
SMILES | ABHD4 inh | TDP2 absorb | TCR-CD3 inh | PAD4 FP inh | HTRA1 inhibitor | SIAE primary | BSA TAMRA ctr | TCR-CD3 inh conf
Cc1ccccc1N=Cc1c(O)n(-c2nccs2)c(=O)c2ccccc12 | 10.4 | -4.8 | 0.3 | -0.4 | -32.6 | -12.1 | / | /
C=C[C@@H]1c2cccc(C)c2N(S(=O)(=O)c2ccc(C)cc2)[C@H](c2ccc(OC(C)=O)cc2)C1(C#N)C#N | -10.7 | -0.6 | -1.5 | 2.5 | -27.2 | -17.7 | / | /
O=c1c(-c2c(O)cc(O)c3c(=O)cc(-c4ccc(O)cc4)oc23)c(-c2ccc(O)cc2)oc2cc(O)cc(O)c12 | -70.8 | 0.0 | 31.2* | -3.5 | 12.2 | -36.2 | -1.7 | 22.6*
Cc1ccc(NC(=S)Nc2ccc(C(C)C)cc2)cc1S(=O)(=O)N1CCCCCC1 | -55.9 | -1.7 | 22.5* | 0.5 | -63.5 | -102.7 | 1.2 | 14.0
O=C(CCn1c2c(c3ccccc31)CCCC2)NNC(=O)c1ccccc1Cl | -11.5 | -1.6 | -5.0 | 2.7 | 3.6 | -3.0 | / | /
Cc1ccc(OCC(=O)c2c(N)n(C)c(=O)n(C)c2=O)c([N+](=O)[O-])n1 | 13.1 | -4.5 | 35.6* | 0.9 | 5.7 | 8.6 | 0.8 | 26.1*
C=CCn1c(-c2ccco2)n[nH]c1=S | -0.7 | 15.6 | 54.1* | -2.0 | 5.5 | -4.6 | 1.0 | -0.1
COc1ccc(OC)c(S(=O)(=O)Nc2cccc3c(O)cccc23)c1 | 9.9 | -5.0 | 3.5 | -6.5 | / | 7.8 | / | /
COc1ccc2c(c1)NC(=O)[C@@]2(CCN1C(=O)c2ccccc2C1=O)c1[nH]c2ccccc2c1CCN1C(=O)c2ccccc2C1=O | -21.3 | 5.1 | / | / | / | -15.7 | / | /
N#Cc1c(-c2ccccc2)c(-c2ccccc2)nn(CC(=O)NNC(=O)Nc2ccc(Cl)c(Cl)c2)c1=O | -137.2 | 0.2 | 29.9* | -8.4 | -92.0 | -181.3 | 20.0 | 45.0*
C[C@H]1CN([C@@H](C)CO)C(=O)CCCn2nncc2CO[C@H]1CN(C)S(=O)(=O)c1ccc(C#N)cc1 | -2.7 | 8.2 | 1.9 | / | 2.9 | -7.7 | / | /
NC(=O)[C@@H]1CC2(CC(c3cccc(NC(=O)COc4ccc(Cl)cc4)c3)=NO2)CN1C(=O)COc1ccc(Cl)cc1 (some centres undefined) | -37.9 | -3.4 | 26.9* | 6.6 | -77.8 | -59.6 | 13.4 | 23.6*
O=C(NCCc1ccccc1)c1ccc(=O)oc1 | 5.1 | 0.6 | -8.6 | -9.3 | 4.9 | 7.1 | / | /
O=C(Nc1ccc(C(O)(C(F)(F)F)C(F)(F)F)cc1)c1ccc(F)cc1F | -23.2 | 4.5 | / | / | / | -5.1 | / | /
COc1ccc(NS(=O)(=O)c2ccc(NS(=O)(=O)c3cccc(C(=O)O)c3)cc2)cc1 | 2.3 | 3.3 | -4.5 | 2.6 | 13.9 | -4.2 | / | /
O=C(NC1CC[C@@]23CCCN2C(=O)CCC[C@H]3C1)c1ccccc1 (some centres undefined) | -3.7 | 0.1 | / | / | / | -0.6 | / | /
CC(=O)Nc1ccc(S(=O)(=O)Nc2nc3ccccc3nc2Nc2ccc3ccccc3c2)cc1 | 18.1 | 5.9 | -4.6 | -4.4 | 1.9 | -0.9 | / | /
N#Cc1c(SCC(=O)Nc2nncs2)sc2c(O)cc(=O)[nH]c12 | 3.4 | 20.8 | 26.9* | -14.2 | -8.6 | -19.3 | -12.7 | 8.6
